For orientation: IC50 means the midpoint of a concentration-inhibition curve.

Active and inactive are the calls of the source. No cut-off for these calls is given here.

For experiment [1], the system named is MKN-45. The experiment is described as follows: Cytotoxicity against human MKN45 cells after 24 hrs by MTT assay. The conditions noted are these: MKN-45, 24 h. Background: Tetrazolium dyes change colour on reduction, which living cells bring about.
Experiment [2] deals with DNA topoisomerase 2-alpha (Homo sapiens) (UniProt P11388). In words: Inhibition of DNA topoisomerase 2-mediated kDNA decatenation at 100 uM. The procedure, abridged:
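Cell-free topo II decatenation: 0.2 μg kDNA was incubated with HeLa-cell topo II extract and compound at 100 μM. The cleavage buffer contained 50 mM Tris-HCl pH 8.0, 120 mM KCl, 10 mM MgCl2, 1 mM ATP and 0.5 mM DTT. Reactions ran 15 min at 37 °C and were stopped with SDS. Products were resolved on 1% agarose and stained with ethidium bromide.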

For experiment [3], the system named is Calf thymus DNA. The experiment is described as follows: Binding affinity to calf thymus DNA assessed as circular dichroism by CD spectroscopy. In kind it is nucleic-acid assay. The conditions noted are these: Bos taurus. Summed up: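 CT DNA (100 μM) with drug (20 μM) in 20 mM Tris-HCl pH 7.4. DNA concentration set by UV absorbance, A260/A280 above 1.8. CD spectrum recorded 200-400 nm in a 1 cm cell after shaking, thermal equilibration and buffer subtraction. Analysed over 230-300 nm.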
(In general: CD spectra are sensitive to the conformation of chiral molecules.)

Experiment [4] concerns HL-60. In words: Cytotoxicity against human HL60 cells after 72 hrs by MTT assay. It is filed as functional, cell-based. As to conditions: HL-60, 24 h, in the assay text read “after 24 hrs” for “after 72 hrs”. Summed up: (§1)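 MTT viability assay on HeLa, HL-60, MCF-7, MKN45 and LS174 cells. MTT (500 μg/mL) was added for 4 h at 37 °C and formazan dissolved in DMSO; A570 was read. IC50 came from linear regression; experiments were done in triplicate.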

The subject of experiment [5] is HeLa. The experiment is described as follows: Induction of apoptosis in human HeLa cells assessed as damaged cells at IC50 concentration after 24 hrs using annexin V/propidium iodide staining by flow cytometry. The conditions noted are these: in the assay text read “late apoptotic cells” for “damaged cells”. It is filed as functional. The procedure, abridged: (§2)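 HeLa cells, seeded at 1 × 10^6 per well, were treated for 24 h at a fixed concentration set per compound. Cells were washed in cold PBS and resuspended in binding buffer. Staining was annexin V-FITC at 4 °C in the dark for 15 min, then PI for 5 min. Quadrants were read by flow cytometry: live, early apoptotic, late apoptotic, damaged. Run three times.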
In general terms: Flow cytometry measures light scatter and fluorescence of single cells or particles in a stream.

Experiment [6] deals with Nucleic Acid. The experiment is described as follows: Induction of conformational changes in Escherichia coli pBR322 DNA assessed as DNA relaxation at 100 uM after 2 hrs by gel electrophoresis. It is filed as nucleic-acid assay. The procedure, abridged: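 pBR322 plasmid (200 ng) was incubated with compound at 100 μM in Tris-HCl pH 7.4 for 2 h at 37 °C. Samples ran on 1% agarose and were stained with ethidium bromide; supercoiled versus relaxed forms were judged from gel migration.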

Experiment [7] has as its system HeLa. The experiment is described as follows: Cytotoxicity against human HeLa cells after 24 hrs by MTT assay.
Experiment [8] relates to HeLa. In words: Induction of lysosomal membrane permeabilization in human HeLa cells assessed as acridine orange red fluorescence at 17 uM after 24 hrs by flow cytometry. It is filed as functional. Summed up:
(§3)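 Each compound was tested at three concentrations on HeLa cells for 24 h. Adherent and floating cells were pooled and stained with 20 μg/mL acridine orange for 2 min at room temperature. Lysosomal rupture was scored by flow cytometry as percentage of cells with AO red fluorescence.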

The test system of experiment [9] is HeLa. In words: Induction of lysosomal membrane permeabilization in human HeLa cells assessed as acridine orange red fluorescence at 20 uM after 24 hrs by flow cytometry. In kind it is functional. The procedure, abridged: as §3
The nature of experiment [10]: Cytotoxicity against human LS 174T cells after 24 hrs by MTT assay. As to conditions: LS174T.
For experiment [11], the system named is MCF7. The experiment is described as follows: Cytotoxicity against human MCF7 cells after 72 hrs by MTT assay. In kind it is functional, cell-based. The conditions noted are these: MCF7, 24 h, in the assay text read “after 24 hrs” for “after 72 hrs”. The procedure, abridged:
as §1

Experiment [12] concerns HeLa. In words: Induction of cytochrome c release into cytosol in human HeLa cells at IC50 concentration after 24 hrs by FITC/Hoechst soluble immunocytochemical staining. In kind it is functional, cell-based. The procedure, abridged:
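HeLa cells were treated 24 h at compound-specific concentrations, then fixed in 10% formaldehyde, permeabilized in 90% methanol and blocked with milk. Staining was rabbit anti-cytochrome c (1:500) then FITC goat anti-rabbit IgG (1:100), 1 h each at room temperature, with 2 μg/mL Hoechst 33258 as counterstain. Cytosolic green signal was imaged by confocal microscopy.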

The test system of experiment [13] is HeLa. In words: Induction of lysosomal membrane permeabilization in human HeLa cells assessed as acridine orange red fluorescence at 14 uM after 24 hrs by flow cytometry. In kind it is functional. Summed up: as §3
For experiment [14], the system named is HeLa. In words: Induction of apoptosis in human HeLa cells assessed as early apoptotic cells at IC50 concentration after 24 hrs using annexin V/propidium iodide staining by flow cytometry. It is filed as functional. The procedure, abridged:
as §2

Experiment [15] has as its system HeLa. The experiment is described as follows: Induction of lysosomal membrane permeabilization in human HeLa cells assessed as acridine orange red fluorescence at 7 uM after 24 hrs by flow cytometry. It is filed as functional. Summed up: as §3
Experiment [16] deals with HeLa. The experiment is described as follows: Induction of lysosomal membrane permeabilization in human HeLa cells assessed as acridine orange red fluorescence at 10 uM after 24 hrs by flow cytometry. It is filed as functional. The procedure, abridged: as §3
Experiment [17] has as its system HeLa. The experiment is described as follows: Induction of lysosomal membrane permeabilization in human HeLa cells assessed as acridine orange red fluorescence at 4 uM after 24 hrs by flow cytometry. In kind it is functional. Summed up: as §3

DNA topoisomerase 2-alpha (Homo sapiens), sequence (P11388 whole entry): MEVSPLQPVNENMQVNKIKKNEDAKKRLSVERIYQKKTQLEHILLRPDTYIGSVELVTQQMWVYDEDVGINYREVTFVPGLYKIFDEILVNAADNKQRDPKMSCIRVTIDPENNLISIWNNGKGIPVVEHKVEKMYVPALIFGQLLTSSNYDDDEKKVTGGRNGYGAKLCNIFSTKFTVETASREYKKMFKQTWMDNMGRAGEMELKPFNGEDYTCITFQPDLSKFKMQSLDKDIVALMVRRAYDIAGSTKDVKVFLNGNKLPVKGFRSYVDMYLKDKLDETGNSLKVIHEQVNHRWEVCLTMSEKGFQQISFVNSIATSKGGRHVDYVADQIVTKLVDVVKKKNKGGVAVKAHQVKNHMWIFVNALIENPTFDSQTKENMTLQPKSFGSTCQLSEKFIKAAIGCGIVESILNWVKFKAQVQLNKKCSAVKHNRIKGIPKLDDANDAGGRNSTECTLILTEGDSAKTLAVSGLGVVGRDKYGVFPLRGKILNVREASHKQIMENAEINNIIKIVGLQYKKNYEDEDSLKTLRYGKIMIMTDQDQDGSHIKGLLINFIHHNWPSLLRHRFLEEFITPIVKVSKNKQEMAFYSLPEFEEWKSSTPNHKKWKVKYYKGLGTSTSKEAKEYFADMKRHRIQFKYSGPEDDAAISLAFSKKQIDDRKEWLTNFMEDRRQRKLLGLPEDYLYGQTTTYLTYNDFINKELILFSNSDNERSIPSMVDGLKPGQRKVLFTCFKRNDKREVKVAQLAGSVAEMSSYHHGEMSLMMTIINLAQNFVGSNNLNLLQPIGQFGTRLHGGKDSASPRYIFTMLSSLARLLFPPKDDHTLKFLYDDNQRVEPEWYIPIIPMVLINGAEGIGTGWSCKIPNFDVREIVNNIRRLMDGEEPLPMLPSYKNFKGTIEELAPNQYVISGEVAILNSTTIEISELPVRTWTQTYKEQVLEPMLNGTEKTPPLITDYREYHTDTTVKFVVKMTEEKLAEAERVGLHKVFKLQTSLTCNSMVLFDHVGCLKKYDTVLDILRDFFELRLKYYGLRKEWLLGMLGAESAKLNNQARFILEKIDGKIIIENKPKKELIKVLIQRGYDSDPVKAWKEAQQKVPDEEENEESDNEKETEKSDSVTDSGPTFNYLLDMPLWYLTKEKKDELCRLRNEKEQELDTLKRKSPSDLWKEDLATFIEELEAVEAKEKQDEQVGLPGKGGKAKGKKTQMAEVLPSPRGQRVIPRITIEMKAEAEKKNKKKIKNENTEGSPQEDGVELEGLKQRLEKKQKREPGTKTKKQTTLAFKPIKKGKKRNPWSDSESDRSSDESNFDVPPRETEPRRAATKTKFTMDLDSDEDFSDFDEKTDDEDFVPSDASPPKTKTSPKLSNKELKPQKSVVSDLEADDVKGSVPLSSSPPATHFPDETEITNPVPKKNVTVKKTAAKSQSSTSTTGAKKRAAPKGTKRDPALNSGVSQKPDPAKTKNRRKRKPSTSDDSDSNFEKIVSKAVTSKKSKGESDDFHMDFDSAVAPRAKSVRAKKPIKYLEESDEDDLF

As to `CCCCCCCCCCCCN1C(=O)c2cccc3c(NCCNCCN(C)C)ccc(c23)C1=O`, the IC50 in experiment [1] is 11.8 µM; in experiment [4] it was 6.63 µM; in experiment [7], 16.8 µM; in [10] it was 18.6 µM; in experiment [11], 4.52 µM. In addition, the result in experiment [2] and in experiment [12] was Active. Also, the outcome in [3] and in experiment [6] was inactive. Also, the Activity stood at 20.72% in [5]; 93.5% in [8]; 88.49% in experiment [9]; 94.85% in experiment [13]; 79.21% in [14].
With `CCCCCCCCN1C(=O)c2cccc3c(NCCN4CCN(C)CC4)ccc(c23)C1=O`, the 50% inhibitory concentration (IC50) in experiment [1] is 17.4 µM; in [4], 12 µM; in experiment [7], 7.9 µM; in [10] it was 17.9 µM; in experiment [11] it was 8.35 µM. Moreover, the Activity in [15] amounted to 88.55%; in experiment [16], 89.89%; in experiment [5], 53.82%; in experiment [17], 93.04%. Besides, the outcome in experiment [2] and in [12] was Active. For the same compound, the outcome in experiment [3] and in experiment [6] was inactive.

The values are drawn from ChEMBL document CHEMBL1157617, “A new class of naphthalimide-based antitumor agents that inhibit topoisomerase II and induce lysosomal membrane permeabilization and apoptosis” (J Med Chem, 2010).
